Reference: ChEMBL document CHEMBL4673193, “Investigation of thiazolyl-benzothiophenamides as potential agents for African sleeping sickness” (RSC Med Chem, 2020)

How the values were obtained:
[1] = Selectivity index, ratio of IC50 for human HEK293 cells to IC50 for antitrypanosomal activity against Trypanosoma brucei brucei 427; type: toxicity; conditions: read-out: Ratio IC50
HEK293 [2] = experiment: Cytotoxicity against human HEK293 cells assessed as reduction in cell viability at 83.3 uM incubated for 48 hrs by resazurin dye based assay relative to control; conditions: hek293, 48 h
[3] = system: Trypanosoma brucei brucei; experiment: Antitrypanosomal activity against Trypanosoma brucei brucei 427 assessed as parasite growth inhibition incubated for 48 hrs by resazurin dye based assay; type: functional, organism-based
Procedure, shortened: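 Log-phase T. b. brucei 427 at 1200 parasites/mL in HMI-9 with 10% FCS, preincubated 24 h at 37 °C/5% CO₂. Serial dilutions made in DMEM, final 83.34 to 0.04 μM, 48 h exposure. 0.49 mM resazurin solution added, then 2 h at 37 °C plus 22 h at room temperature. Fluorescence read at ex 535/em 590 nm; IC50 from concentration curves.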

[4] = system: Trypanosoma brucei brucei; experiment: Antitrypanosomal activity against Trypanosoma brucei brucei 427 assessed as parasite growth inhibition at 83.3 uM incubated for 48 hrs by resazurin dye based assay relative to control; type: functional; parameters: scale not given: the % may be the effect or the level left
HEK293 [5] = experiment: Cytotoxicity against human HEK293 cells assessed as reduction in cell viability at 79.4 uM incubated for 48 hrs by resazurin dye based assay relative to control; conditions: hek293, 48 h
[6] = Selectivity index, ratio of IC50 for rat L6 cells to IC50 for antitrypanosomal activity against bloodstream form of Trypanosoma brucei rhodesiense STIB900; type: toxicity; conditions: read-out: Ratio IC50
[7] = system: Trypanosoma brucei rhodesiense; experiment: Antitrypanosomal activity against bloodstream form of Trypanosoma brucei rhodesiense STIB900 incubated for 70 hrs by Alamar blue dye-based fluorometric analysis; type: functional, organism-based; conditions: STIB900, 70 h
L6 = experiment: Cytotoxicity against rat L6 cells assessed as reduction in cell viability after 70 hrs by Alamar blue dye-based fluorometric analysis; conditions: L6, 70 h
Procedure, shortened: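 Rat skeletal myoblast L6 cells, 4000 per well in RPMI 1640 with L-glutamine and 10% FBS. Eleven 3-fold dilutions from 100 to 0.002 μg/mL, 70 h. Wells checked by microscope, then Alamar Blue added for 2 h. Fluorescence read at 536/588 nm; IC50 by linear and 4-parameter logistic regression of dose-inhibition curves.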

[8] = system: Trypanosoma brucei brucei; experiment: Antitrypanosomal activity against Trypanosoma brucei brucei 427 assessed as parasite growth inhibition at 41.7 uM incubated for 48 hrs by resazurin dye based assay relative to control; type: functional; parameters: scale not given: the % may be the effect or the level left
HEK293 [9] = experiment: Cytotoxicity against human HEK293 cells assessed as reduction in cell viability at 41.7 uM incubated for 48 hrs by resazurin dye based assay relative to control; conditions: hek293, 48 h
HEK293 [10] = experiment: Cytotoxicity against human HEK293 cells assessed as reduction in cell viability incubated for 48 hrs by resazurin dye based assay
Procedure, shortened: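 HEK293 cells at 7.27×10⁴ cells/mL in DMEM with 10% FCS, preincubated 24 h at 37 °C/5% CO₂. Compounds serially diluted in DMEM, final 83.34 to 0.04 μM, 48 h. 0.49 mM resazurin solution in medium added, then 2 h at 37 °C plus 22 h at room temperature. Fluorescence read at 535/590 nm; IC50 calculated.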

[11] = system: Trypanosoma brucei brucei; experiment: Antitrypanosomal activity against Trypanosoma brucei brucei 427 assessed as parasite growth inhibition at 79.4 uM incubated for 48 hrs by resazurin dye based assay relative to control; type: functional; parameters: scale not given: the % may be the effect or the level left
[12] = Selectivity index, ratio of IC50 for antitrypanosomal activity against bloodstream form of Trypanosoma brucei rhodesiense STIB900 to IC50 for antitrypanosomal activity against Trypanosoma brucei brucei 427; type: functional
[13] = Trypanosoma brucei, 427, 48 h, read-out: IC50
[14] = Homo sapiens, HEK293, 48 h, read-out: IC50

Compound: COc1ccc(-c2c(C(=O)Nc3nc4c(s3)C(=O)CC(C)(C)C4)sc3ccccc23)cc1
- selectivity ratio [1]: > 29
- Activity (HEK293 [2]): < 50%
- IC50 [3, 13]: 2.91 µM

Compound: CC1(C)CC(=O)c2sc(NC(=O)c3sc4ccccc4c3-c3ccc(C(F)(F)F)cc3)nc2C1
- Activity [4]: <50%
- Activity (HEK293 [2]): < 50%

Compound: CC1(C)CC(=O)c2sc(NC(=O)c3cc4ccccc4s3)nc2C1
- Activity (HEK293 [5]): < 50%
- selectivity ratio [1]: > 106
- selectivity ratio [6]: 13
- IC50 [3, 13]: 0.75 µM
- IC50 [7]: 5.04 µM
- IC50 (L6): 65.4 µM

Compound: CC1(C)CC(=O)c2sc(NC(=O)c3sc4ccccc4c3-c3ccccc3)nc2C1
- Activity [8]: 93%
- Activity (HEK293 [9]): < 50%

Compound: COc1cc([C@@H]2c3cc4c(cc3[C@H](O)[C@H]3COC(=O)[C@H]23)OCO4)cc(OC)c1OC [PODOFILOX]
- IC50 (L6): 0.011 µM

Compound: CC1(C)CC(=O)c2sc(NC(=O)c3sc4ccccc4c3Cl)nc2C1
- IC50 (HEK293 [10]; [14]): 10.4 µM
- selectivity ratio [1]: 14
- IC50 [3, 13]: 0.73 µM

Compound: COc1ccc2sc(C(=O)Nc3nc4c(s3)C(=O)CC(C)(C)C4)c(Cl)c2c1
- selectivity ratio [1]: > 14
- Activity (HEK293 [2]): < 50%
- IC50 [3, 13]: 5.86 µM

Compound: O=C(Nc1nc2c(s1)C(=O)CCC2)c1cc2ccccc2s1
- Activity (HEK293 [5]): < 50%
- Activity [11]: 97%

Compound: Nc1nc(N)nc(Nc2ccc([As]3SCC(CO)S3)cc2)n1 (stereo unspecified) [MELARSOPROL]
- IC50 [7]: 0.014 µM

Compound: COc1cccc(-c2c(C(=O)Nc3nc4c(s3)C(=O)CCC4)sc3ccccc23)c1
- selectivity ratio [1]: > 9
- Activity (HEK293 [2]): 88%
- IC50 [3, 13]: 9.39 µM

Compound: CC1(C)CC(=O)c2sc(NC(=O)c3cc4cccc(-c5ccccc5)c4s3)nc2C1
- Activity (HEK293 [5]): < 50%
- selectivity ratio [1]: > 28
- IC50 [3, 13]: 2.79 µM

Compound: COc1cccc2cc(C(=O)Nc3nc4c(s3)C(=O)CC(C)(C)C4)sc12
- IC50 (HEK293 [10]; hek293): Nd(Insoluble)
- selectivity ratio [6]: 6
- IC50 [3]: Nd(Insoluble)
- IC50 [7]: 8.68 µM
- IC50 (L6): 54.5 µM

Compound: O=C1CCCc2nc(NC(=O)c3sc4ccccc4c3-c3ccc(C(F)(F)F)cc3)sc21
- Activity (HEK293 [2]): 59%
- Activity [8]: 97%

Compound: O=C1CCCc2nc(NC(=O)c3sc4ccccc4c3-c3ccccc3)sc21
- Activity [4]: 77%
- Activity (HEK293 [2]): < 50%

Compound: O=C(Nc1nccs1)c1sc2ccccc2c1Cl
- Activity [4]: 96%
- Activity (HEK293 [2]): < 50%

Compound: O=C(Nc1nc2c(s1)CCCC2)c1sc2ccccc2c1Cl
- Activity [4]: 89%
- Activity (HEK293 [2]): < 50%

Compound: Cc1ccc2c(Cl)c(C(=O)Nc3nc4c(s3)C(=O)CCC4)sc2c1
- selectivity ratio [1]: > 11
- Activity (HEK293 [2]): < 50%
- IC50 [3, 13]: 7.77 µM

Compound: CC1(C)CC(=O)c2sc(NC(=O)c3sc4ccccc4c3-c3cccc4ccccc34)nc2C1
- Activity [4]: 100%
- Activity (HEK293 [2]): 52%

Compound: O=C(Nc1nc2ccccc2s1)c1sc2ccccc2c1Cl
- Activity [4]: <50%
- Activity (HEK293 [2]): < 50%

Compound: CC1(C)CC(=O)c2sc(NC(=O)c3nc4ccccc4s3)nc2C1
- Activity (HEK293 [5]): < 50%
- selectivity ratio [1]: > 56
- selectivity ratio [6]: 3
- IC50 [3, 13]: 1.41 µM
- IC50 [7]: 10.6 µM
- IC50 (L6): 30.4 µM

Compound: CC1(C)CC(=O)c2sc(NC(=O)c3cccs3)nc2C1
- Activity (HEK293 [5]): < 50%
- Activity [11]: 90%

Compound: CC1(C)CC(=O)c2sc(NC(=O)c3sc4c(Br)cccc4c3Cl)nc2C1
- selectivity ratio [1]: > 130
- selectivity ratio [6]: 4
- IC50 [3, 13]: 0.32 µM
- IC50 [7]: 7.13 µM
- Activity (HEK293 [9]): < 50%
- IC50 (L6): 25.2 µM

Compound: C=CCN(C(=O)c1sc2ccccc2c1Cl)c1nc2c(s1)C(=O)CCC2
- Activity [4]: <50%
- Activity (HEK293 [2]): < 50%

Compound: COc1ccc(-c2c(C(=O)Nc3nc4c(s3)C(=O)CCC4)sc3ccccc23)cc1
- selectivity ratio [1]: > 12
- Activity (HEK293 [2]): 88%
- IC50 [3, 13]: 7.23 µM

Compound: COc1cccc(-c2c(C(=O)Nc3nc4c(s3)C(=O)CC(C)(C)C4)sc3ccccc23)c1
- selectivity ratio [1]: > 38
- Activity (HEK293 [2]): < 50%
- IC50 [3, 13]: 2.21 µM

Compound: O=C1CCCc2nc(NC(=O)c3sc4ccccc4c3-c3cccc4ccccc34)sc21
- IC50 (HEK293 [10]; [14]): 4.63 µM
- selectivity ratio [1]: 1
- IC50 [3, 13]: 6.38 µM

Compound: O=C1CCCc2nc(NC(=O)c3sc4ccccc4c3Cl)sc21
- selectivity ratio [1]: > 48
- Activity (HEK293 [2]): < 50%
- selectivity ratio [6]: 3
- IC50 [3, 13]: 2.5 µM
- IC50 [7]: 8.96 µM
- Ratio IC50 [12]: 4
- IC50 (L6): 24.9 µM

Compound: O=C1CCCc2nc(NC(=O)c3sc4cc(Br)ccc4c3Cl)sc21
- Activity (HEK293 [5]): < 50%
- Activity [11]: 78%

Compound: CC1(C)CC(=O)c2sc(NC(=O)c3sc4cc(Br)ccc4c3Cl)nc2C1
- Activity (HEK293 [5]): < 50%
- selectivity ratio [1]: > 12
- IC50 [3, 13]: 6.53 µM

Compound: Cc1ccc2c(Cl)c(C(=O)Nc3nc4c(s3)C(=O)CC(C)(C)C4)sc2c1
- selectivity ratio [1]: > 37
- Activity (HEK293 [2]): < 50%
- IC50 [3, 13]: 2.27 µM

Compound: N=C(N)c1ccc(OCCCCCOc2ccc(C(=N)N)cc2)cc1 [PENTAMIDINE]
- selectivity ratio [1]: 307
- IC50 [3, 13]: 0.00213 µM
